In ChEMBL document CHEMBL1154686, “Pyrazoline bearing benzimidazoles: search for anticancer agent” (2010):

Legend:
Assay type in all cases: functional
SF-268 = assay: Growth inhibition of human SF268 cells after 48 hrs by SRB assay; settings: SF-268, 48 h
How it was run: (§1)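 NCI-60 panel protocol with adherent lines. Cells were seeded at 5,000–40,000 cells/well, depending on doubling time, and pre-incubated 24 h at 37 °C, 5% CO₂. Time-zero plates were TCA-fixed at drug addition. Drugs were dissolved in DMSO and exposed for 48 h. Cells were fixed with cold TCA (final 10%) for 60 min at 4 °C, stained with 0.4% SRB in 1% acetic acid for 10 min, solubilized with 10 mM trizma base, and read at A515.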

OVCAR-8 = assay: Growth inhibition of human OVCAR8 cells after 48 hrs by SRB assay; settings: OVCAR-8, 48 h; how it was run: as §1
HCT-15 = assay: Growth inhibition of human HCT15 cells after 48 hrs by SRB assay; settings: HCT-15, 48 h; how it was run: as §1
[1] = Growth inhibition of human Hs 578T cells after 48 hrs by SRB assay; how it was run: as §1
NCI-H522 = assay: Growth inhibition of human NCI-H522 cells after 48 hrs by SRB assay; settings: NCI-H522, 48 h; how it was run: as §1
ACHN = assay: Growth inhibition of human ACHN cells after 48 hrs by SRB assay; how it was run: as §1
LOX IMVI = assay: Growth inhibition of human LOXIMVI cells after 48 hrs by SRB assay; how it was run: as §1
SK-MEL-28 = assay: Growth inhibition of human SK-MEL-28 cells after 48 hrs by SRB assay; settings: SK-MEL-28, 48 h; how it was run: as §1
786-0 = assay: Growth inhibition of human 786-0 cells after 48 hrs by SRB assay; settings: 786-0, 48 h; how it was run: as §1
IGROV-1 = assay: Growth inhibition of human IGROV1 cells after 48 hrs by SRB assay; settings: IGROV-1, 48 h; how it was run: as §1
UO-31 = assay: Growth inhibition of human UO31 cells after 48 hrs by SRB assay; settings: UO-31, 48 h
How it was run: (§2)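 NCI 60-cell panel, five-dose format: cells plated at 5,000–40,000/well by doubling time, preincubated 24 h at 37 °C, 5% CO2; time-zero plates TCA-fixed. Compound dissolved in DMSO, five concentrations (0.01, 0.1, 1, 10, 100 µM) plus control, 48 h. Cells fixed with cold TCA, stained with 0.4% SRB in 1% acetic acid, bound dye solubilized in 10 mM trizma base, absorbance at 515 nm. GI50 taken from [(Ti–Tz)/(C–Tz)]×100 = 50.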

MOLT-4 = assay: Growth inhibition of human MOLT4 cells after 48 hrs by SRB assay; settings: MOLT-4, 48 h
How it was run: (§3)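 Suspension leukemia lines were run in the NCI-60 SRB format. Cells were plated at 5,000–40,000 cells/well and pre-incubated 24 h at 37 °C, 5% CO₂, with time-zero plates fixed at drug addition. Drug exposure in DMSO-derived dilutions lasted 48 h. Settled cells were fixed with 80% TCA (final 16%), stained with 0.4% SRB, solubilized in 10 mM trizma base, and read at 515 nm. Percent growth was taken relative to the time-zero and control readings.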

TK-10 = assay: Growth inhibition of human TK10 cells after 48 hrs by SRB assay; settings: TK-10, 48 h; how it was run: as §2
MCF7 = assay: Growth inhibition of human MCF7 cells after 48 hrs by SRB assay; settings: MCF7, 48 h; how it was run: as §1
HCT-116 = assay: Growth inhibition of human HCT116 cells after 48 hrs by SRB assay; settings: HCT-116, 48 h; how it was run: as §1
SW-620 = assay: Growth inhibition of human SW620 cells after 48 hrs by SRB assay; settings: SW-620, 48 h; how it was run: as §2
MDA-MB-231 = assay: Growth inhibition of human MDA-MB-231 cells after 48 hrs by SRB assay; settings: MDA-MB-231, 48 h; how it was run: as §1
K562 = assay: Growth inhibition of human K562 cells after 48 hrs by SRB assay; settings: K562, 48 h; how it was run: as §3
HCC 2998 = assay: Growth inhibition of human HCC2998 cells after 48 hrs by SRB assay; settings: HCC 2998, 48 h; how it was run: as §1
UACC-257 = assay: Growth inhibition of human UACC257 cells after 48 hrs by SRB assay; settings: UACC-257, 48 h; how it was run: as §2
KM12 = assay: Growth inhibition of human KM12 cells after 48 hrs by SRB assay; settings: KM12, 48 h; how it was run: as §1
SR = assay: Growth inhibition of human SR cells after 48 hrs by SRB assay; how it was run: as §2
OVCAR-4 = assay: Growth inhibition of human OVCAR4 cells after 48 hrs by SRB assay; settings: OVCAR-4, 48 h; how it was run: as §1
SF-539 = assay: Growth inhibition of human SF539 cells after 48 hrs by SRB assay; settings: SF-539, 48 h; how it was run: as §1
A549 = assay: Growth inhibition of human A549 cells after 48 hrs by SRB assay; settings: A549, 48 h; how it was run: as §1
NCI-H322M = assay: Growth inhibition of human NCI-H322M cells after 48 hrs by SRB assay; how it was run: as §1
M14 = assay: Growth inhibition of human M14 cells after 48 hrs by SRB assay; settings: M14, 48 h; how it was run: as §1
[2] = read-out: LC50 (the source's name)

## COc1ccc(C2CC(c3nc4ccccc4[nH]3)=NN2c2ccccc2)cc1OC (stereo unspecified)
SF-268
  GI50: 21.3 µM
  TGI: > 100 µM
SF-268; [2]
  CC50: > 100 µM
OVCAR-8
  GI50: 19.9 µM
  TGI: > 100 µM
OVCAR-8; [2]
  CC50: > 100 µM
HCT-15
  GI50: 4.1 µM
  TGI: 20.5 µM
HCT-15; [2]
  CC50: 70.9 µM
[1]
  GI50: 6.18 µM
  TGI: 41.2 µM
[1]; [2]
  CC50: > 100 µM
NCI-H522
  GI50: 5.46 µM
  TGI: 34.8 µM
NCI-H522; [2]
  CC50: > 100 µM
ACHN
  GI50: 14 µM
  TGI: > 100 µM
ACHN; [2]
  CC50: > 100 µM
LOX IMVI
  GI50: 5.1 µM
  TGI: 21.7 µM
LOX IMVI; [2]
  CC50: 62.9 µM
SK-MEL-28
  GI50: 13.1 µM
  TGI: 39 µM
SK-MEL-28; [2]
  CC50: > 100 µM
786-0
  GI50: 24.2 µM
  TGI: > 100 µM
786-0; [2]
  CC50: > 100 µM
IGROV-1
  GI50: 0.92 µM
  TGI: 19.1 µM
IGROV-1; [2]
  CC50: > 100 µM
UO-31
  GI50: 2.2 µM
  TGI: 39.8 µM
UO-31; [2]
  CC50: > 100 µM
MOLT-4
  GI50: 17.9 µM
  TGI: > 100 µM
MOLT-4; [2]
  CC50: > 100 µM
TK-10
  GI50: 15.7 µM
  TGI: 65.9 µM
TK-10; [2]
  CC50: > 100 µM
MCF7
  GI50: 2.41 µM
  TGI: 15.3 µM
MCF7; [2]
  CC50: 54.2 µM
HCT-116
  GI50: 3.94 µM
  TGI: 16.5 µM
HCT-116; [2]
  CC50: 49.8 µM
SW-620
  GI50: 6.45 µM
  TGI: 23.3 µM
SW-620; [2]
  CC50: 65.7 µM
MDA-MB-231
  GI50: 7.19 µM
  TGI: 91.5 µM
MDA-MB-231; [2]
  CC50: > 100 µM
K562
  GI50: > 100 µM
  TGI: > 100 µM
K562; [2]
  CC50: > 100 µM
HCC 2998
  GI50: 12.4 µM
  TGI: 26.1 µM
HCC 2998; [2]
  CC50: 55 µM
UACC-257
  GI50: 77.1 µM
  TGI: > 100 µM
UACC-257; [2]
  CC50: > 100 µM
KM12
  GI50: 5.14 µM
  TGI: 19.5 µM
KM12; [2]
  CC50: 52.2 µM
SR
  GI50: > 100 µM
  TGI: > 100 µM
SR; [2]
  CC50: > 100 µM
OVCAR-4
  GI50: 9.31 µM
  TGI: > 100 µM
OVCAR-4; [2]
  CC50: > 100 µM
SF-539
  GI50: 15 µM
  TGI: 38.6 µM
SF-539; [2]
  CC50: 99.5 µM
A549
  GI50: 17.1 µM
  TGI: > 100 µM
A549; [2]
  CC50: > 100 µM
NCI-H322M
  GI50: 21.3 µM
  TGI: > 100 µM
NCI-H322M; [2]
  CC50: > 100 µM
M14
  GI50: 16.1 µM
  TGI: > 100 µM
M14; [2]
  CC50: > 100 µM
